# From PubChem BioAssay
# APJ agonist: APJ receptor agonism. P35414. CHO-K1 APJ PathHunter beta-arrestin, luminescence; 0% DMSO wells, 100% apelin. activation, % at 20 µM. 0.11% of 330,000 active. AID 2520;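 active means activation more than six SD over the plate average, tested at 20 µM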;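 further: 0% = DMSO alone and 100% = apelin-13 at 10 nM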
#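 Assay system: CHO-K1 cells stably expressing ProLink-tagged human APJ and arrestin–beta-gal acceptor. Compound dosing: 20 µM single point, 1% DMSO. Times: 16-18 h seeding, 90 min dark compound exposure, 60 min detection. Detection: beta-gal luminescence. Evaluation: APJ–arrestin association signal. Controls: negative DMSO alone, positive Apelin-13 at 10 nM.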
# APJ antagonist: blocks the human apelin receptor APJ; CHO-K1 APJ beta-arrestin complementation, luminescence; inhibition, % at 20 µM; 0.32% of 330,000 active; AID 2521;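 active means inhibition above about 40% at 20 µM, limit read from the data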;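 further: cells challenged with 10 nM apelin-13 agonist together with compound; plate controls were apelin-13 plus DMSO wells for no effect and DMSO wells lacking apelin-13 for full effect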
# EBI2 block: EBI2 (human) antagonism; EBI2 beta-arrestin recruitment, luminescence, 7a,25-OHC stimulated; inhibition, % at 5 µM; 0.81% of 360,000 active; P32249; in the data active means inhibition above about 38%;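 further: enzyme fragment complementation signal reports receptor beta-arrestin coupling in cells; 0% = agonist plus DMSO wells and 100% = wells without agonist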
# CCR6 antag: antagonists of human CCR6 receptor. P51684. CHO-K1 CCR6 PathHunter beta-arrestin, luminescence, CCL20-stimulated. inhibition, % at 20 µM. 0.49% of 340,000 active;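 active means compounds whose inhibition of the agonist-driven luminescence signal at 20 µM reaches about 50%, limit read from the data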;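 further: cells stimulated with CCL20 at 14 nM final; plate controls were DMSO with CCL20 for no effect and DMSO without agonist for full effect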
# Target sequence (P51684 whole entry, looked up): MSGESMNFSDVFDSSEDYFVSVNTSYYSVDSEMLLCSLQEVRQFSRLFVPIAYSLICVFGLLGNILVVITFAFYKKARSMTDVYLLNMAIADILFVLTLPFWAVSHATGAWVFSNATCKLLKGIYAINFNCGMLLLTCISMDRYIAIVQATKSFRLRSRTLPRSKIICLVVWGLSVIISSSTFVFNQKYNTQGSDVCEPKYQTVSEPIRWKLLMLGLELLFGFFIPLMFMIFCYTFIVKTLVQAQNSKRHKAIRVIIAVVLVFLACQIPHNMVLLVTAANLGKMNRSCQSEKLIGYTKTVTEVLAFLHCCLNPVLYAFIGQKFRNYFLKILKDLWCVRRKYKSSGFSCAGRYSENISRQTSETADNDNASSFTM
# CXCR6 block: inhibitors of human CXCR6 receptor | CHO-K1 PathHunter CXCR6 beta-arrestin, luminescence | O00574 | inhibition, % at 20 µM | 0.36% of 360,000 active; in the data active means inhibition above about 34%, passing the limit was not always enough;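 further: antagonist mode with CXCL16 agonist at 10 nM final; 0% = 10 nM CXCL16 with DMSO and 100% = unstimulated wells without agonist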
# EBI2 antag conf: confirmation of human EBI2 receptor antagonists | EBI2 beta-arrestin luminescence, 7a,25-OHC antagonism | 29% of 2,400 active | shares compounds with EBI2 block | inhibition, % at 5 µM;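 active means inhibition of at least 50%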
# EBI2 ag: counter-screen for EBI2 antagonists: EBI2 agonist activity. EBI2-expressing cells, agonist mode, luminescence, 60 min; 0% vehicle, 100% 7α,25-dihydroxycholesterol control. 2,400 tested, under 10 active. AID 652000. shares compounds with EBI2 block. activation, % at 5 µM;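 active means activation of at least 50%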
# bGal cs: counter-screen for EBI2 antagonists: E. coli beta-galactosidase inhibition; shares compounds with EBI2 block; purified beta-galactosidase, luminescent Galacton Star, 15 min; inhibition, % at 5 µM; 1% of 2,400 active; AID 652176;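 active means replicate-average signal at least 3 plate SD below neutral wells, shown as high inhibition, flagging enzyme-inhibiting false positives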;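 further: 0% = DMSO wells with enzyme and 100% = wells lacking enzyme; higher means stronger loss of beta-gal luminescence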
# Active calls of the source: *; x = not tested or not shown; ! = not confirmed by another sample. Sampled rows, rich in hits. Any-hit rate of the full collection: about 1.5%.
SMILES,APJ agonist,APJ antagonist,EBI2 block,CCR6 antag,CXCR6 block,EBI2 antag conf,EBI2 ag,bGal cs
CCOc1ccccc1NC(=O)CN1CCCCCC1,-2,1,-14,0,-4,x,x,x
CC(C)Oc1cc(F)ccc1-c1cc(C(=O)Nc2ccc(C(C)C)cc2)[nH]n1,x,x,54*,x,3,47,1,1
Cc1noc(C)c1NC(=O)Nc1cccc2c1O[C@H](CN(C)S(C)(=O)=O)[C@@H](C)CN([C@H](C)CO)C2=O,-2,4,-7,-2,5,x,x,x
COc1ccc([C@@H]2CC(=O)[C@@H]3CN(S(=O)(=O)c4ccc(C)cc4)[C@H](c4ccccc4)C[C@@H]3N2S(=O)(=O)c2ccccc2)cc1,x,x,6,x,0,x,x,x
CCSc1nnc(NC(=O)c2cnccn2)s1,-1,5,x,3,x,x,x,x
Cc1ccc(-c2cc3nc(C)cc(N4CCN(C(=O)c5ccoc5)CC4)n3n2)cc1,x,x,20,x,1,x,x,x
Cc1cc(SCC(=O)N/N=C/c2cccnc2)nc2c(C)cccc12,-3,11,65*,0,-12,23,1,7
COc1ccc(OCc2nc3c4c(ncn3n2)-c2ccccc2CC42CCCC2)cc1,-2,-21,55*,18,-2,19,3,6
Cc1ccc(Oc2nc3ccccn3c(=O)c2/C=C(\C#N)C(=O)Nc2c(C)n(C)n(-c3ccccc3)c2=O)cc1,2,-4,57*,-9,1,62*,0,8
C[C@@H]1COc2cccc(N3CCC[C@H]3CO)c2S(=O)(=O)N1,x,x,0,x,-3,x,x,x
O=C(/C=C/c1cccs1)N1CCC2(CC1)Oc1ccc(Cl)cc1C(=O)C21CC(c2cccnc2)=NO1 (stereo not given),13,0,66*,19,4,18,-1,-12
Cc1ccc(-c2nc3c(C)cc(Br)cn3c2Cc2ccsc2)cc1,x,x,5,x,5,x,x,x
CCC(C)C(NC(=O)C1CCC(C)CC1)C(=O)Nc1cc(OC)ccc1OC (stereo not given),4,8,0,-8,-1,x,x,x
C=CCNc1nc(NCCOC)c2sc(-c3ccccc3)cc2n1,x,x,25,x,10,x,x,x
N#Cc1ccc(-c2ccc(F)cc2)nc1SCC(=O)Nc1sc2c(c1C#N)CCC2,-1,9,53*,15,-1,33,2,-16
O=C(c1cc2ccccc2o1)N1CCN(CCOc2ccccc2)CC1,-4,-37,56*,10,-4,38,-1,-13
Cn1nc(C(C)(C)C)cc1C(=O)N1CCCCC1c1cc(C(=O)Nc2ccc3c(c2)OCO3)no1 (stereo not given),x,x,-3,x,-2,x,x,x
Cc1ccc(-c2nc3ccc(C)cn3c2Cc2cccc(Cl)c2)cc1,x,x,35,x,31,x,x,x
CCc1ccccc1NC(=O)CN1CCN(C(=O)C2CCN(C(=O)/C=C/c3ccccc3)CC2)CC1,0,6,77*,7,-1,52*,1,1
CC(C)(C)c1ccc(C(=O)Nc2ccc(O)c3c(=O)cc(-c4ccccc4Cl)oc23)cc1,0,4,-13,-1,-4,x,x,x
CCCCCCSc1ccc(-c2nc3ccc(C)cn3c2NCc2ccccc2)cc1,-7,3,53*,3,0,54*!,1,2
Cc1cc(C)cc(N2CC(C)Cn3c2nc2c3c(=O)[nH]c(=O)n2C)c1 (stereo not given),-4,23,-1,-1,3,x,x,x
CC(=O)c1ccc(OC(=O)COc2ccccc2Cl)cc1,-1,3,-9,14,-8,x,x,x
CN(C)c1ccc(N=Nc2ccc(S(N)(=O)=O)cc2)cc1,-8,24,10,29,20,x,x,x
CCOC(=O)N1CCN(C(=O)/C=C/c2cccc([N+](=O)[O-])c2)CC1,1,2,48*,8,-6,26,-1,-11
SMILES,APJ agonist,APJ antagonist,EBI2 block,CCR6 antag,CXCR6 block,EBI2 antag conf,EBI2 ag,bGal cs
C[C@@H]1CN([C@H](C)CO)C(=O)c2cc(NC(=O)Cc3cn(C)c4ccccc34)ccc2O[C@H]1CN(C)S(=O)(=O)c1ccc(F)cc1,-1,13,13,15,11,x,x,x
CC(=O)c1ccc(Nc2ccc(-c3ccccc3F)nn2)cc1,-2,-10,42*,5,-7,26,-2,-5
Cc1ccc(C(=O)C2Oc3ccccc3C3CC(c4ccc(C)cc4)=NN23)cc1 (stereo not given),4,5,17,12,2,x,x,x
Cc1cccc(N2CCN(C(=O)NCc3ccc(F)cc3)CC2)c1C,-3,-25,58*,9,0,43,1,4
CCOC(=O)c1[nH]cnc1C(=O)N1CCN(C(=O)OC(C)(C)C)CC1,-3,5,-4,6,-5,x,x,x
O=C(COc1ccc(-c2nnc(N3CCCCC3)c3ccccc23)cc1)N1CCCCC1,0,3,-12,14,-5,x,x,x
Nc1nc2ncccc2cc1C(=O)NC1CCCCC1,x,x,3,x,-3,x,x,x
NS(=O)(=O)c1ccc(NNC(=O)c2ccccc2)cc1,0,-9,-16,-8,2,x,x,x
CC(NC(=O)CN(c1cccc(C(F)(F)F)c1)S(=O)(=O)c1ccc(Cl)c([N+](=O)[O-])c1)c1ccccc1 (stereo not given),0,-24,48*,-25,-7,40,-1,-11
Cc1ccc(N2CCN(S(=O)(=O)c3ccc4oc(=O)ccc4c3)CC2)c(C)c1,1,-3,-4,12,-14,x,x,x
CCN(CC)CCSc1nnc2c3ccccc3n(Cc3ccccc3)c2n1,0,10,54*,21,16,21,1,1
O=C(Nc1ccc(O)cc1)c1ccc2c(c1)C(=O)N(Cc1ccccc1)C2=O,1,-24,57*,-1,-8,22,1,9
COC1C=CC(CNC(=O)c2cc3c(=O)n4cccc(C)c4nc3n2C)(OC)O1 (stereo not given),-2,-10,49*,13,25,-8,2,6
Cc1c(Cl)cccc1NC(=S)NCc1ccc(F)cc1,2,-3,-5,4,-9,x,x,x
CCSc1ccc(-c2nn(-c3ccccc3)cc2/C=C(/C#N)C(=O)NC)cc1,x,x,-5,4,-4,x,x,x
O=S1(=O)N[C@@H](Cc2ccccc2)COc2cc(N3CCC[C@H]3CO)ccc21,x,x,-14,x,-9,x,x,x
COc1ccc(NC(=O)/C(C#N)=C/c2c(C)nn(-c3ccc(F)cc3)c2Cl)cc1Cl,3,-18,60*,19,6,43,1,5
